Marks after values point to notes of the source that are not given here.
Assay: Pharmacokinetics of CK and its metabolite 20
Format: in vivo, healthy Chinese volunteers
In short: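 Healthy adults given one oral tablet dose fasting (overnight, or 10 h in a crossover food-effect arm); 30 subjects from the 100/200/400 mg groups were pooled with 24 from 200 mg fasting periods. Plasma was stored at −70°C, extracted with MTBE plus internal standards and assayed by LC-MS/MS. Cmax was observed and AUClast calculated by linear trapezoid, each divided by dose. The metabolite/parent ratio was also calculated. Genotyping used Sequenom MassARRAY, and log-transformed values were compared by one-way ANOVA.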

20(S)-PPD AUClast/D (CFTR rs2106155 CC, mean (SD)): 0.76 (0.87)
20(S)-PPD Cmax/D (CFTR rs2106155 CC, mean (SD)): 0.02 (0.02)
Ratio 20(S)-PPD/CK AUClast/D (CFTR rs2106155 CC, mean (SD)): 3.73 (6.73) %
Ratio 20(S)-PPD/CK Cmax/D (CFTR rs2106155 CC, mean (SD)): 0.80 (1.29) %
20(S)-PPD AUClast/D (CFTR rs2237726 CC, mean (SD)): 0.72 (0.85)
20(S)-PPD Cmax/D (CFTR rs2237726 CC, mean (SD)): 0.02 (0.02)
Ratio 20(S)-PPD/CK AUClast/D (CFTR rs2237726 CC, mean (SD)): 3.53 (6.59) %
Ratio 20(S)-PPD/CK Cmax/D (CFTR rs2237726 CC, mean (SD)): 0.80 (1.27) %
20(S)-PPD AUClast/D (CFTR rs2237726 CT, mean (SD)): 0.84 (0.78)
20(S)-PPD Cmax/D (CFTR rs2237726 CT, mean (SD)): 0.03 (0.03)
Ratio 20(S)-PPD/CK AUClast/D (CFTR rs2237726 CT, mean (SD)): 4.43 (5.17) %
Ratio 20(S)-PPD/CK Cmax/D (CFTR rs2237726 CT, mean (SD)): 1.42 (2.13) %
20(S)-PPD AUClast/D (CFTR rs2237726 TT, mean (SD)): 1.10 (0.47)
20(S)-PPD Cmax/D (CFTR rs2237726 TT, mean (SD)): 0.03 (0.02)
Ratio 20(S)-PPD/CK AUClast/D (CFTR rs2237726 TT, mean (SD)): 7.40 (10.14) %
Ratio 20(S)-PPD/CK Cmax/D (CFTR rs2237726 TT, mean (SD)): 1.63 (2.04) %
20(S)-PPD AUClast/D (CFTR rs4148711 AA, mean (SD)): 0.97 (0.49)
20(S)-PPD Cmax/D (CFTR rs4148711 AA, mean (SD)): 0.04 (0.02)
Ratio 20(S)-PPD/CK AUClast/D (CFTR rs4148711 AA, mean (SD)): 5.87 (7.37) %
Ratio 20(S)-PPD/CK Cmax/D (CFTR rs4148711 AA, mean (SD)): 1.40 (1.51) %
20(S)-PPD AUClast/D (CFTR rs4148711 AT, mean (SD)): 0.90 (0.98)
20(S)-PPD Cmax/D (CFTR rs4148711 AT, mean (SD)): 0.03 (0.04)
Ratio 20(S)-PPD/CK AUClast/D (CFTR rs4148711 AT, mean (SD)): 4.70 (7.26) %
Ratio 20(S)-PPD/CK Cmax/D (CFTR rs4148711 AT, mean (SD)): 1.40 (2.23) %
20(S)-PPD AUClast/D (CFTR rs4148711 TT, mean (SD)): 0.63 (0.57)
20(S)-PPD Cmax/D (CFTR rs4148711 TT, mean (SD)): 0.02 (0.02)
Ratio 20(S)-PPD/CK AUClast/D (CFTR rs4148711 TT, mean (SD)): 2.87 (3.42) %
Ratio 20(S)-PPD/CK Cmax/D (CFTR rs4148711 TT, mean (SD)): 0.66 (0.71) %
20(S)-PPD AUClast/D (NR1I2 rs1464602 AA, mean (SD)): 0.69 (0.50)
20(S)-PPD Cmax/D (NR1I2 rs1464602 AA, mean (SD)): 0.02 (0.02)
Ratio 20(S)-PPD/CK AUClast/D (NR1I2 rs1464602 AA, mean (SD)): 3.33 (3.32) %
Ratio 20(S)-PPD/CK Cmax/D (NR1I2 rs1464602 AA, mean (SD)): 0.85 (0.79) %
20(S)-PPD AUClast/D (NR1I2 rs1464602 AG, mean (SD)): 0.85 (0.89)
20(S)-PPD Cmax/D (NR1I2 rs1464602 AG, mean (SD)): 0.03 (0.03)
Ratio 20(S)-PPD/CK AUClast/D (NR1I2 rs1464602 AG, mean (SD)): 3.45 (6.88) %
Ratio 20(S)-PPD/CK Cmax/D (NR1I2 rs1464602 AG, mean (SD)): 0.80 (1.32) %
20(S)-PPD AUClast/D (NR1I2 rs1464602 GG, mean (SD)): 1.09 (1.05)
20(S)-PPD Cmax/D (NR1I2 rs1464602 GG, mean (SD)): 0.04 (0.04)
Ratio 20(S)-PPD/CK AUClast/D (NR1I2 rs1464602 GG, mean (SD)): 7.81 (8.88) %
Ratio 20(S)-PPD/CK Cmax/D (NR1I2 rs1464602 GG, mean (SD)): 2.40 (3.04) %
20(S)-PPD AUClast/D (NR1I2 rs1523127 AA, mean (SD)): 0.87 (0.86)
20(S)-PPD Cmax/D (NR1I2 rs1523127 AA, mean (SD)): 0.03 (0.03)
Ratio 20(S)-PPD/CK AUClast/D (NR1I2 rs1523127 AA, mean (SD)): 4.60 (7.04) %
Ratio 20(S)-PPD/CK Cmax/D (NR1I2 rs1523127 AA, mean (SD)): 1.27 (1.98) %
20(S)-PPD AUClast/D (NR1I2 rs1523127 CA, mean (SD)): 0.73 (0.52)
20(S)-PPD Cmax/D (NR1I2 rs1523127 CA, mean (SD)): 0.02 (0.02)
Ratio 20(S)-PPD/CK AUClast/D (NR1I2 rs1523127 CA, mean (SD)): 3.64 (3.52) %
Ratio 20(S)-PPD/CK Cmax/D (NR1I2 rs1523127 CA, mean (SD)): 0.87 (0.80) %
20(S)-PPD AUClast/D (NR1I2 rs1523127 CC, n = 1): 0.32 (−) ^2)
20(S)-PPD Cmax/D (NR1I2 rs1523127 CC, n = 1): 0.01 (−) ^2)
Ratio 20(S)-PPD/CK AUClast/D (NR1I2 rs1523127 CC, n = 1): 1.14 (−) ^2) %
Ratio 20(S)-PPD/CK Cmax/D (NR1I2 rs1523127 CC, n = 1): 0.22 (−) ^2) %
20(S)-PPD AUClast/D (NR1I2 rs2276707 CC, mean (SD)): 0.79 (0.54)
20(S)-PPD Cmax/D (NR1I2 rs2276707 CC, mean (SD)): 0.03 (0.02)
Ratio 20(S)-PPD/CK AUClast/D (NR1I2 rs2276707 CC, mean (SD)): 5.07 (6.48) %
Ratio 20(S)-PPD/CK Cmax/D (NR1I2 rs2276707 CC, mean (SD)): 1.15 (1.37) %
20(S)-PPD AUClast/D (NR1I2 rs2276707 CT, mean (SD)): 0.79 (0.77)
20(S)-PPD Cmax/D (NR1I2 rs2276707 CT, mean (SD)): 0.03 (0.03)
Ratio 20(S)-PPD/CK AUClast/D (NR1I2 rs2276707 CT, mean (SD)): 3.49 (4.74) %
Ratio 20(S)-PPD/CK Cmax/D (NR1I2 rs2276707 CT, mean (SD)): 1.12 (1.87) %
20(S)-PPD AUClast/D (NR1I2 rs2276707 TT, mean (SD)): 1.04 (1.19)
20(S)-PPD Cmax/D (NR1I2 rs2276707 TT, mean (SD)): 0.03 (0.03)
Ratio 20(S)-PPD/CK AUClast/D (NR1I2 rs2276707 TT, mean (SD)): 5.91 (10.37) %
Ratio 20(S)-PPD/CK Cmax/D (NR1I2 rs2276707 TT, mean (SD)): 1.27 (1.99) %
20(S)-PPD AUClast/D (NR1I2 rs2472682 AA, mean (SD)): 1.08 (1.14)
20(S)-PPD Cmax/D (NR1I2 rs2472682 AA, mean (SD)): 0.04 (0.04)
Ratio 20(S)-PPD/CK AUClast/D (NR1I2 rs2472682 AA, mean (SD)): 7.47 (9.73) %
Ratio 20(S)-PPD/CK Cmax/D (NR1I2 rs2472682 AA, mean (SD)): 2.06 (2.76) %
20(S)-PPD AUClast/D (NR1I2 rs2472682 CA, mean (SD)): 0.66 (0.50)
20(S)-PPD Cmax/D (NR1I2 rs2472682 CA, mean (SD)): 0.02 (0.02)
Ratio 20(S)-PPD/CK AUClast/D (NR1I2 rs2472682 CA, mean (SD)): 2.12 (1.73) %
Ratio 20(S)-PPD/CK Cmax/D (NR1I2 rs2472682 CA, mean (SD)): 0.59 (0.51) %
20(S)-PPD AUClast/D (NR1I2 rs2472682 CC, mean (SD)): 0.87 (0.59)
20(S)-PPD Cmax/D (NR1I2 rs2472682 CC, mean (SD)): 0.03 (0.02)
Ratio 20(S)-PPD/CK AUClast/D (NR1I2 rs2472682 CC, mean (SD)): 5.01 (4.45) %
Ratio 20(S)-PPD/CK Cmax/D (NR1I2 rs2472682 CC, mean (SD)): 1.17 (0.97) %
20(S)-PPD AUClast/D (NR1I2 rs6785049 AA, mean (SD)): 0.75 (0.59)
20(S)-PPD Cmax/D (NR1I2 rs6785049 AA, mean (SD)): 0.03 (0.02)
Ratio 20(S)-PPD/CK AUClast/D (NR1I2 rs6785049 AA, mean (SD)): 5.90 (7.79) %
Ratio 20(S)-PPD/CK Cmax/D (NR1I2 rs6785049 AA, mean (SD)): 1.37 (1.63) %
20(S)-PPD AUClast/D (NR1I2 rs6785049 AG, mean (SD)): 0.72 (0.54)
20(S)-PPD Cmax/D (NR1I2 rs6785049 AG, mean (SD)): 0.03 (0.02)
Ratio 20(S)-PPD/CK AUClast/D (NR1I2 rs6785049 AG, mean (SD)): 2.64 (2.47) %
Ratio 20(S)-PPD/CK Cmax/D (NR1I2 rs6785049 AG, mean (SD)): 0.69 (0.58) %
20(S)-PPD AUClast/D (NR1I2 rs6785049 GG, mean (SD)): 1.11 (1.21)
20(S)-PPD Cmax/D (NR1I2 rs6785049 GG, mean (SD)): 0.04 (0.04)
Ratio 20(S)-PPD/CK AUClast/D (NR1I2 rs6785049 GG, mean (SD)): 6.66 (9.43) %
Ratio 20(S)-PPD/CK Cmax/D (NR1I2 rs6785049 GG, mean (SD)): 1.98 (2.90) %
20(S)-PPD AUClast/D (NR1I2 rs7643645 AA, mean (SD)): 0.95 (0.87)
20(S)-PPD Cmax/D (NR1I2 rs7643645 AA, mean (SD)): 0.03 (0.03)
Ratio 20(S)-PPD/CK AUClast/D (NR1I2 rs7643645 AA, mean (SD)): 5.31 (8.06) %
Ratio 20(S)-PPD/CK Cmax/D (NR1I2 rs7643645 AA, mean (SD)): 1.16 (1.57) %
20(S)-PPD AUClast/D (NR1I2 rs7643645 AG, mean (SD)): 0.66 (0.76)
20(S)-PPD Cmax/D (NR1I2 rs7643645 AG, mean (SD)): 0.03 (0.03)
Ratio 20(S)-PPD/CK AUClast/D (NR1I2 rs7643645 AG, mean (SD)): 3.34 (5.02) %
Ratio 20(S)-PPD/CK Cmax/D (NR1I2 rs7643645 AG, mean (SD)): 1.21 (2.09) %
20(S)-PPD AUClast/D (NR1I2 rs7643645 GG, mean (SD)): 1.14 (0.42)
20(S)-PPD Cmax/D (NR1I2 rs7643645 GG, mean (SD)): 0.04 (0.02)
Ratio 20(S)-PPD/CK AUClast/D (NR1I2 rs7643645 GG, mean (SD)): 4.98 (4.18) %
Ratio 20(S)-PPD/CK Cmax/D (NR1I2 rs7643645 GG, mean (SD)): 1.03 (0.83) %
Compound: CC(C)=CCC[C@](C)(O)[C@H]1CC[C@]2(C)[C@@H]1[C@H](O)C[C@@H]1[C@@]3(C)CC[C@H](O)C(C)(C)[C@@H]3CC[C@]12C [20(S)-PPD, 20(S)-protopanaxadiol]
